The results in this text go back to ChEMBL document CHEMBL4813988, “Design and synthesis of N-(3-sulfamoylphenyl)amides as Trypanosoma brucei leucyl-tRNA synthetase inhibitors” (Eur J Med Chem, 2021).

SMILES strings stand for the structures.

The first assay relates to Trypanosoma brucei brucei. The experiment in a line: Antitrypanosomal activity against bloodstream form of Trypanosoma brucei brucei 221 assessed as parasite growth inhibition incubated for 72 hrs by resazurin staining based assay. In kind it is functional, organism-based. The settings on record: Trypanosoma brucei, 221, 72 h. In short, it runs like this:
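Trypanosomes kept in log phase in complete HMI-11 by subculture every 2-3 days, counted by hemocytometer, plated at final 1.0 × 10⁵/mL with serially DMSO-diluted compound (final 0.4% DMSO), triplicate wells. 72 h at 37 °C, 5% CO₂; resazurin added, further 5 h. Fluorescence ex 544/em 590 nm; triplicates averaged, IC₅₀ from sigmoidal dose-response fit.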
Background: Alamar Blue is a resazurin reagent that responds to reducing activity.
The IC50 is the concentration that gives 50% inhibition. Consider `CC(C)C[C@H](N)C(=O)NS(=O)(=O)c1cccc(NC(=O)c2ccc(OCc3ccccc3)cc2)c1`, for which the 50% inhibitory concentration (IC50) was found to be 69.8 µM.
Same read-out and setting: in the case of `Cc1ccc(C(=O)Nc2ccc(S(=O)(=O)O)c3cc(S(=O)(=O)O)cc(S(=O)(=O)O)c23)cc1NC(=O)c1cccc(NC(=O)Nc2cccc(C(=O)Nc3cc(C(=O)Nc4ccc(S(=O)(=O)O)c5cc(S(=O)(=O)O)cc(S(=O)(=O)O)c45)ccc3C)c2)c1` [SURAMIN] it was 7 ng/mL.
`N=C(N)c1ccc(OCCCCCOc2ccc(C(=N)N)cc2)cc1` [PENTAMIDINE]: the half-maximal inhibitory concentration (IC50) was determined as 9 ng/mL.

Tested on in a further assay: not listed separately
The assay is described as follows: Inhibition of Trypanosoma brucei LeuRS expressed in Escherichia coli BL21 (DE3)-RIPL cells preincubated for 20 mins in presence of [14C]leucine followed by incubation with ATP for 15 mins by liquid scintillation counting method.
Settings: not given
As to `CC(C)C[C@H](N)C(=O)NS(=O)(=O)c1cccc(NC(=O)c2ccc(O)cc2)c1`, the IC50 is 0.3 µM.
The same measure, in the same setting: in the case of `COc1cccc(C(=O)Nc2cccc(S(=O)(=O)NC(=O)[C@@H](N)CC(C)C)c2)c1` it was 2.4 µM; in that of `Cc1ccc(C(=O)Nc2cccc(S(=O)(=O)NC(=O)[C@@H](N)CC(C)C)c2)cc1`, 14 µM.
On the same count and under the same terms, in the case of `COc1cc(C(=O)Nc2cccc(S(=O)(=O)NC(=O)[C@@H](N)CC(C)C)c2)cc(OC)c1OC` it was 1.48 µM; in that of `CC(C)C[C@H](N)C(=O)NS(=O)(=O)c1cccc(NC(=O)c2cccc(Oc3ccccc3)c2)c1`, 8.6 µM.
For `CC(C)C[C@H](N)C(=O)NS(=O)(=O)c1ccc(NC(=O)c2cccc(Cl)c2)cc1`, the IC50 is 42.8 µM.
Same read-out and setting: in the case of `COc1ccc(C(=O)Nc2cccc(S(=O)(=O)NC(=O)[C@@H](N)CC(C)C)c2)cc1` it was 0.24 µM.
On to `COc1ccc(C(=O)Nc2cccc(S(=O)(=O)NC(=O)[C@@H](N)CC(C)C)c2)cc1OC`, for which the IC50 is 0.66 µM.
On the same count and under the same terms, in the case of `CC(C)C[C@H](N)C(=O)NS(=O)(=O)c1cccc(NC(=O)c2ccco2)c1` it was 3.7 µM.
`CC(C)C[C@H](N)C(=O)NS(=O)(=O)c1cccc(NC(=O)c2ccc(OCc3ccccc3)cc2)c1`: the IC50 was found to be 0.25 µM.
The same measure, in the same setting: in the case of `Cc1ccc(C(=O)Nc2ccc(S(=O)(=O)NC(=O)[C@@H](N)CC(C)C)cc2)cc1` it was 39.1 µM.
In the case of `CC(C)C[C@H](N)C(=O)Nc1ccc(S(=O)(=O)NC(=O)[C@@H](N)CC(C)C)cc1`, the IC50 was found to be 107 µM.
For the compound `CC(C)C[C@H](N)C(=O)NS(=O)(=O)c1cccc(NC(=O)c2cccc(-c3ccccc3)c2)c1`, the half-inhibitory concentration (IC50) came to 3.6 µM.
For `Cc1ccccc1C(=O)Nc1cccc(S(=O)(=O)NC(=O)[C@@H](N)CC(C)C)c1`, the concentration for half-maximal inhibition (IC50) came out at 14.3 µM.
On the same count and under the same terms, in the case of `CC(C)C[C@H](N)C(=O)NS(=O)(=O)c1cccc(NC(=O)c2ccc(Cl)cc2)c1` it was 4.9 µM; in that of `CCCCOc1ccc(C(=O)Nc2cccc(S(=O)(=O)NC(=O)[C@@H](N)CC(C)C)c2)cc1`, 0.8 µM.
The same measure, in the same setting: in the case of `CC(C)C[C@H](N)C(=O)NS(=O)(=O)c1cccc(NC(=O)c2ccc(Br)cc2)c1` it was 5.2 µM; in that of `CC(C)C[C@H](N)C(=O)NS(=O)(=O)c1ccc(NC(=O)c2ccc([N+](=O)[O-])cc2)cc1`, 32.7 µM.
With `NS(=O)(=O)c1ccc(NC(=S)NC(=O)COc2ccc(Br)cc2Cl)cc1`, the IC50 turned out to be 174 µM.
In the case of `CC(C)C[C@H](N)C(=O)NS(=O)(=O)c1cccc(NC(=O)c2cccc([N+](=O)[O-])c2)c1`, the IC50 amounted to 8.6 µM.
The same measure, in the same setting: in the case of `CC(C)C[C@H](N)C(=O)NS(=O)(=O)c1ccc(NC(=O)c2ccccc2)cc1` it was 96 µM; in that of `CC(C)C[C@H](N)C(=O)NS(=O)(=O)c1cccc(NC(=O)c2ccc(-c3ccccc3)cc2)c1`, 5.8 µM.
Regarding `CC(C)C[C@H](N)C(=O)NS(=O)(=O)c1cccc(NC(=O)c2ccccc2)c1`, the half-maximal inhibitory concentration (IC50) was determined as 9.4 µM.
Still for that read-out and setting: in the case of `COc1cccc(-c2cccc(C(=O)Nc3cccc(S(=O)(=O)NC(=O)[C@@H](N)CC(C)C)c3)c2)c1` it was 3.6 µM; in that of `Cc1cccc(C(=O)Nc2cccc(S(=O)(=O)NC(=O)[C@@H](N)CC(C)C)c2)c1`, 9.5 µM; in that of `CC(C)C[C@H](N)C(=O)NS(=O)(=O)c1cccc(NC(=O)OCc2ccccc2)c1`, 4 µM.
On the same count and under the same terms, in the case of `CC(C)C[C@H](N)C(=O)NS(=O)(=O)c1ccc(NC(=O)c2ccc(Cl)cc2)cc1` it was 116 µM; in that of `CC(C)C[C@H](N)C(=O)NS(=O)(=O)c1cccc(NC(=O)c2ccccc2[N+](=O)[O-])c1`, 11.5 µM.
On to `CC(C)C[C@H](N)C(=O)NS(=O)(=O)c1cccc(NC(=O)c2ccc([N+](=O)[O-])cc2)c1`, for which the IC50 is 14.7 µM.
`COc1ccc(-c2cccc(C(=O)Nc3cccc(S(=O)(=O)NC(=O)[C@@H](N)CC(C)C)c3)c2)cc1`: the IC50 stood at 1.8 µM.
On the same count and under the same terms, in the case of `CC(C)C[C@H](N)C(=O)NS(=O)(=O)c1cccc(NC(=O)c2ccc(OC(C)C)cc2)c1` it was 3.9 µM; in that of `CC(C)C[C@H](N)C(=O)NS(=O)(=O)c1cccc(NC(=O)c2ccc(Oc3ccccc3)cc2)c1`, 1.3 µM; in that of `CC(C)C[C@H](N)C(=O)NS(=O)(=O)c1cccc(NC(=O)c2ccc(F)cc2)c1`, 6.4 µM.
As to `CC(C)C[C@H](N)C(=O)NS(=O)(=O)c1cccc(NC(=O)c2cccs2)c1`, the IC50 came out at 6.2 µM.
Still for that read-out and setting: in the case of `CC(C)C[C@H](N)C(=O)NS(=O)(=O)c1ccc(NC(=O)c2ccc(Br)cc2)cc1` it was 31.2 µM.
On the same count and under the same terms, in the case of `CC(C)C[C@H](N)C(=O)NS(=O)(=O)c1ccc(NC(=O)c2cccc([N+](=O)[O-])c2)cc1` it was greater than 1000 µM.
The same measure, in the same setting: in the case of `CCOc1ccc(C(=O)Nc2cccc(S(=O)(=O)NC(=O)[C@@H](N)CC(C)C)c2)cc1` it was 0.5 µM; in that of `Cc1cccc(C(=O)Nc2ccc(S(=O)(=O)NC(=O)[C@@H](N)CC(C)C)cc2)c1`, 59.7 µM.

Another assay concerns Trypanosoma brucei. The assay is described as follows: Potency index, ratio of IC50 of ZCL539 to IC50 of compound for inhibition of Trypanosoma brucei LeuRS expressed in Escherichia coli BL21 (DE3)-RIPL cells preincubated for 20 mins in presence of [14C]leucine followed by incubation with ATP for 15 mins by liquid scintillation counting method. Particulars: time 35.0 min.
Take `COc1ccc(C(=O)Nc2cccc(S(=O)(=O)NC(=O)[C@@H](N)CC(C)C)c2)cc1`: the Ratio IC50 is greater than 700.
On the same count and under the same terms, in the case of `CC(C)C[C@H](N)C(=O)NS(=O)(=O)c1cccc(NC(=O)c2ccc(OCc3ccccc3)cc2)c1` it was 700.
